Assay results as given in ChEMBL document CHEMBL1152689, “Synthesis, tautomerism, and antimicrobial, anti-HCV, anti-SSPE, antioxidant, and antitumor activities of arylazobenzosuberones” (Bioorg Med Chem, 2009).
pIC50: −log10 of the molar value. Converted amounts (≈) assume the structure as drawn. The source made the active and inactive calls. The calls are words filed in the database; no cut-off is given here.

Experiments:
Bacillus subtilis [1] = assay: Antimicrobial activity against Bacillus subtilis by agar diffusion method; assay type: functional
Outline: (§1)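 Agar diffusion on plates against bacteria and fungi. MIC taken as the lowest concentration giving no visible growth on the plate.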

Hepatitis C virus = assay: Antiviral activity against HCV by cell based replicon assay; assay type: functional, Hepacivirus hominis
Outline: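 HCV replicon cells plated at 1×10^4 per well. Next day incubated at 37 °C with serially diluted compound in DMEM with 2% FBS and 0.5% DMSO. HCV RNA copy number measured by quantitative RT-PCR on total cellular RNA. Each point is the average of five replicates. Cytotoxicity measured by MTS in parallel.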

Staphylococcus aureus [2] = assay: Antimicrobial activity against Staphylococcus aureus at 2.5 ug/mL by agar diffusion method; assay type: functional; settings: read-out: IZ
[3] = system: Syncephalastrum racemosum; assay: Antimicrobial activity against Syncephalastrum racemosum at 1.25 ug/mL by agar diffusion method; assay type: functional; settings: read-out: IZ
[4] = system: Syncephalastrum racemosum; assay: Antimicrobial activity against Syncephalastrum racemosum by agar diffusion method; assay type: functional; outline: as §1
Pseudomonas aeruginosa [5] = assay: Antimicrobial activity against Pseudomonas aeruginosa at 1.25 ug/mL by agar diffusion method; assay type: functional; settings: read-out: IZ
Penicillium italicum [6] = assay: Antimicrobial activity against Penicillium italicum by agar diffusion method; assay type: functional; outline: as §1
[7] = molecular target: DNA topoisomerase 2-alpha (Mus musculus) (UniProt Q01320); assay: Inhibition of topoisomerase 2 from mouse P388 cells assessed as relaxation of pBR322 DNA by agarose gel electrophoresis relative to etoposide; assay type: cell-based
Outline: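 Topoisomerase II purified from P388 cells. One unit relaxes 0.125 µg supercoiled pBR322 DNA, incubated with or without inhibitor at 30 °C for 1 h in 50 mM Tris-HCl pH 8.0, 100 mM KCl, 10 mM MgCl2, 0.5 mM DTT, 1 mM ATP and 30 µg/ml BSA. Products run on 0.7% agarose in TBE, stained with ethidium bromide and imaged under UV.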

Penicillium italicum [8] = assay: Antimicrobial activity against Penicillium italicum at 2.5 ug/mL by agar diffusion method; assay type: functional; settings: read-out: IZ
Staphylococcus aureus [9] = assay: Antimicrobial activity against Staphylococcus aureus at 5 ug/mL by agar diffusion method; assay type: functional; settings: read-out: IZ
Candida albicans [10] = assay: Antimicrobial activity against Candida albicans at 2.5 ug/mL by agar diffusion method; assay type: functional; settings: read-out: IZ
[11] = molecular target: T1, DNA topoisomerase 1 (Homo sapiens) (UniProt P11387); assay: Inhibition of topoisomerase 1 relative to etoposide
T1 sequence (whole entry): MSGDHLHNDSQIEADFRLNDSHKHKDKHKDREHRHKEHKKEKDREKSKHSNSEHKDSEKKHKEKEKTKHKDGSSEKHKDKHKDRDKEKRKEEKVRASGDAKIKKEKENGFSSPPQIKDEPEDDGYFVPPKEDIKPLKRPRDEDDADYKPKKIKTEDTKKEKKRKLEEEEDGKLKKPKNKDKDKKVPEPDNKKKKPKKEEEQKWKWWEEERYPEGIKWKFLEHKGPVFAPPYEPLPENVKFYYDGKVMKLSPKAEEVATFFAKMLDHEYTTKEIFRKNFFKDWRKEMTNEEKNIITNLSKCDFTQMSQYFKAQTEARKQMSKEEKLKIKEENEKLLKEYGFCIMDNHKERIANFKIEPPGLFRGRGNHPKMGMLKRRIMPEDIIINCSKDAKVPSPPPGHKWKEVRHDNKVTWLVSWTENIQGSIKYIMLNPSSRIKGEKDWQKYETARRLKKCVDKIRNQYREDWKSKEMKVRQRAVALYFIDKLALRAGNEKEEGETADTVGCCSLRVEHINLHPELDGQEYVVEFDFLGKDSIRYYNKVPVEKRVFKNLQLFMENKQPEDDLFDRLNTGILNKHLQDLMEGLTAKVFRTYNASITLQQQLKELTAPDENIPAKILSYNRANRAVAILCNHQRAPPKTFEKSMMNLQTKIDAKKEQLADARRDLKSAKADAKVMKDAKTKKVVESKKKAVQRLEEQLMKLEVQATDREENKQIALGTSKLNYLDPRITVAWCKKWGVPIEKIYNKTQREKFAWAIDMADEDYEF

Penicillium italicum [12] = assay: Antimicrobial activity against Penicillium italicum at 5 ug/mL by agar diffusion method; assay type: functional; settings: read-out: IZ
[13] = system: Radical scavenging activity; assay: Antioxidant activity assessed as DPPH free radical scavenging activity by measuring reduction in DPPH absorbance by ELISA relative to untreated control; assay type: functional; design: concentration or dose not given beside the values
Outline: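 Test compounds dissolved in DMSO, ascorbic acid standard in water, both serially diluted. 10 µl sample added to 90 µl of 100 µM DPPH in methanol and kept in the dark at 37 °C for 30 min. Absorbance read at 515 nm. Blank is DMSO plus DPPH. % reduction = (A_B − A_A)/A_B × 100. Run in triplicate.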

Aspergillus fumigatus [14] = assay: Antimicrobial activity against Aspergillus fumigatus at 2.5 ug/mL by agar diffusion method; assay type: functional; settings: read-out: IZ
Staphylococcus aureus [15] = assay: Antimicrobial activity against Staphylococcus aureus by agar diffusion method; assay type: functional; outline: as §1
[16] = Antioxidant activity assessed as inhibition of peroxynitrite-mediated 3-nitrotyrosine formation by HPLC; assay type: functional
Outline: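 Tyrosine and peroxynitrite, each 100 µM, reacted with compound at 0–300 µM in 100 mM phosphate buffer pH 7.4 at 37 °C for 15 min. Peroxynitrite made from acidified H2O2 plus KNO2, quenched with NaOH, and kept on ice no longer than 30 min before use.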

Escherichia coli [17] = assay: Antimicrobial activity against Escherichia coli by agar diffusion method; assay type: functional; outline: as §1
Bacillus subtilis [18] = assay: Antimicrobial activity against Bacillus subtilis at 2.5 ug/mL by agar diffusion method; assay type: functional; settings: read-out: IZ
Pseudomonas aeruginosa [19] = assay: Antimicrobial activity against Pseudomonas aeruginosa at 2.5 ug/mL by agar diffusion method; assay type: functional; settings: read-out: IZ
Escherichia coli [20] = assay: Antimicrobial activity against Escherichia coli at 5 ug/mL by agar diffusion method; assay type: functional; settings: read-out: IZ
Aspergillus fumigatus [21] = assay: Antimicrobial activity against Aspergillus fumigatus at 5 ug/mL by agar diffusion method; assay type: functional; settings: read-out: IZ
Bacillus subtilis [22] = assay: Antimicrobial activity against Bacillus subtilis at 5 ug/mL by agar diffusion method; assay type: functional; settings: read-out: IZ
Aspergillus fumigatus [23] = assay: Antimicrobial activity against Aspergillus fumigatus at 1.25 ug/mL by agar diffusion method; assay type: functional; settings: read-out: IZ
Aspergillus fumigatus [24] = assay: Antimicrobial activity against Aspergillus fumigatus by agar diffusion method; assay type: functional; outline: as §1
[25] = system: Syncephalastrum racemosum; assay: Antimicrobial activity against Syncephalastrum racemosum at 5 ug/mL by agar diffusion method; assay type: functional; settings: read-out: IZ
Candida albicans [26] = assay: Antimicrobial activity against Candida albicans at 5 ug/mL by agar diffusion method; assay type: functional; settings: read-out: IZ
Escherichia coli [27] = assay: Antimicrobial activity against Escherichia coli at 2.5 ug/mL by agar diffusion method; assay type: functional; settings: read-out: IZ
Candida albicans [28] = assay: Antimicrobial activity against Candida albicans by agar diffusion method; assay type: functional; outline: as §1
Pseudomonas aeruginosa [29] = assay: Antimicrobial activity against Pseudomonas aeruginosa at 5 ug/mL by agar diffusion method; assay type: functional; settings: read-out: IZ
MC-38 = assay: Antitumor activity against mouse Colon 38 cells implanted in iv dosed C57BL/6 mouse administered as single dose; assay type: functional, organism-based
Outline: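 Female C57BL/6 mice, 6 weeks old, given about 30 mg Colon 38 tumor tissue s.c. in the flank. Randomized into groups of n = 5 when tumors reached about 300 mm3 (day 1). Compound in 5% glucose given as a single iv tail-vein dose on day 1; controls received 5% glucose. Tumor volume = (length × width²)/2 and body weight tracked.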

Measles morbillivirus = assay: Antiviral activity against Measles virus infected in intracranially dosed hamster assessed as inhibition of subacute sclerosing panencephalitis; assay type: functional
Outline: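 Hamsters under ether anesthesia injected intracranially, into the subarachnoid space at 2 mm depth, at 5, 10 and 20 mg/kg/day for 10 days. Four animals per group sacrificed on days 1–20. Brains homogenized in PBS and centrifuged, supernatant deproteinized with ethanol, then MIC in brain tissue determined by HPLC and bioassay.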

[30] = system: Syncephalastrum racemosum; assay: Antimicrobial activity against Syncephalastrum racemosum at 2.5 ug/mL by agar diffusion method; assay type: functional; settings: read-out: IZ
Penicillium italicum [31] = assay: Antimicrobial activity against Penicillium italicum at 1.25 ug/mL by agar diffusion method; assay type: functional; settings: read-out: IZ
Candida albicans [32] = assay: Antimicrobial activity against Candida albicans at 1.25 ug/mL by agar diffusion method; assay type: functional; settings: read-out: IZ
Staphylococcus aureus [33] = assay: Antimicrobial activity against Staphylococcus aureus at 1.25 ug/mL by agar diffusion method; assay type: functional; settings: read-out: IZ
Bacillus subtilis [34] = assay: Antimicrobial activity against Bacillus subtilis at 1.25 ug/mL by agar diffusion method; assay type: functional; settings: read-out: IZ
Escherichia coli [35] = assay: Antimicrobial activity against Escherichia coli at 1.25 ug/mL by agar diffusion method; assay type: functional; settings: read-out: IZ

DNA topoisomerase 2-alpha (Mus musculus), sequence (Q01320 whole entry): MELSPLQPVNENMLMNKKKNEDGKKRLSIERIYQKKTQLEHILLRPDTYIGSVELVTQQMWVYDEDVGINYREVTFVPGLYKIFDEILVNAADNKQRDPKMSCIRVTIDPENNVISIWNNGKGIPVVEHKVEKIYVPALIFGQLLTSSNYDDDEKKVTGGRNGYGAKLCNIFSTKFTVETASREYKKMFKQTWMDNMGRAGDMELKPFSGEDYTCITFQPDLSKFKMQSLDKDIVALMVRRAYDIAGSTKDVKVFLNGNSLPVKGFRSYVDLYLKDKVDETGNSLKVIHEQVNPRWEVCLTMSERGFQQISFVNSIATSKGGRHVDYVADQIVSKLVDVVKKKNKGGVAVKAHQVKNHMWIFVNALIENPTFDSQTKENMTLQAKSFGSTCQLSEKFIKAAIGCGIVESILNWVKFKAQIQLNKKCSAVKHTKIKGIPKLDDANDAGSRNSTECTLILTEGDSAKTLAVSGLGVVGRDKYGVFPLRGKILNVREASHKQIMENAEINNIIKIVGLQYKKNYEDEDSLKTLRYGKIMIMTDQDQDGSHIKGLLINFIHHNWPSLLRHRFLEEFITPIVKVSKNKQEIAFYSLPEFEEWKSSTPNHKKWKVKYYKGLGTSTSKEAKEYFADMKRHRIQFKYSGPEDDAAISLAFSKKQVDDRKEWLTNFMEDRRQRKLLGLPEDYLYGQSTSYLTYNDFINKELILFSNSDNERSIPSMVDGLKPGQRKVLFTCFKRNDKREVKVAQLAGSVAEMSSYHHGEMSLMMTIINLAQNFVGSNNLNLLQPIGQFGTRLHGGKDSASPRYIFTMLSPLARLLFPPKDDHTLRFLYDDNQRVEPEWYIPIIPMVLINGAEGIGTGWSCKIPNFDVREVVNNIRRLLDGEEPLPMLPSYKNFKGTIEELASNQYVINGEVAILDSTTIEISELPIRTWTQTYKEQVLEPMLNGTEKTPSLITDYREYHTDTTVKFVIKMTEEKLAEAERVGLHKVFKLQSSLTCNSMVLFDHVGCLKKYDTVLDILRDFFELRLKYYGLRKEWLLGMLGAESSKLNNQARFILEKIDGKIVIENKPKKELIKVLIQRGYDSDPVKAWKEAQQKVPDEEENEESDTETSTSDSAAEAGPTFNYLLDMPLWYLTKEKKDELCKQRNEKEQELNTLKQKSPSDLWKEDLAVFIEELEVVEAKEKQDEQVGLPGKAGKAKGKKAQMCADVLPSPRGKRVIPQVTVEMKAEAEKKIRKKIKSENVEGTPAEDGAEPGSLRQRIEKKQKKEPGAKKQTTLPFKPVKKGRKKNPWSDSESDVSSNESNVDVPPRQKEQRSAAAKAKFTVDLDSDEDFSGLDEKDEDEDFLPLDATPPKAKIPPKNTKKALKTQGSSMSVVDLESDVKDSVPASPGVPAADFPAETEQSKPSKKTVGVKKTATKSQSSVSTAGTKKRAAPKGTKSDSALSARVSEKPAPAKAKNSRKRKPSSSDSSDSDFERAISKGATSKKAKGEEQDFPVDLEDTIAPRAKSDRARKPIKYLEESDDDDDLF

- MIC (Bacillus subtilis [1]): 0.313 µg/mL (≈ 1.12 µM)
- MIC (Hepatitis C virus): 1.02 µg/mL (≈ 3.67 µM)
- MIC [4]: 0.313 µg/mL (≈ 1.12 µM)
- MIC (Penicillium italicum [6]): 1.25 µg/mL (≈ 4.49 µM)
- Ratio [7]: 4.66
- Ratio [11]: 4.46
- MIC (Staphylococcus aureus [15]): 0.625 µg/mL (≈ 2.25 µM)
- pIC50 [16]: 4.26
- MIC (Escherichia coli [17]): 2.5 µg/mL (≈ 8.98 µM)
- MIC (Aspergillus fumigatus [24]): 0.313 µg/mL (≈ 1.12 µM)
- MIC (Candida albicans [28]): 1.25 µg/mL (≈ 4.49 µM)
- MIC (Measles morbillivirus): 6.01 µg/mL (≈ 21.6 µM)
SMILES: Cc1cccc(N/N=C2\CCCc3ccccc3C2=O)c1
- zone of inhibition at 2.5 µg/mL (Staphylococcus aureus [2]): 8 mm
- zone of inhibition at 1.25 µg/mL [3]: 8 mm
- zone of inhibition at 1.25 µg/mL (Pseudomonas aeruginosa [5]): 0 mm
- zone of inhibition at 2.5 µg/mL (Penicillium italicum [8]): 6 mm
- zone of inhibition at 5 µg/mL (Staphylococcus aureus [9]): 12 mm
- zone of inhibition at 2.5 µg/mL (Candida albicans [10]): 6 mm
- zone of inhibition at 5 µg/mL (Penicillium italicum [12]): 14 mm
- Activity [13]: 83.1%
- zone of inhibition at 2.5 µg/mL (Aspergillus fumigatus [14]): 14 mm
- zone of inhibition at 2.5 µg/mL (Bacillus subtilis [18]): 10 mm
- zone of inhibition at 2.5 µg/mL (Pseudomonas aeruginosa [19]): 0 mm
- zone of inhibition at 5 µg/mL (Escherichia coli [20]): 12 mm
- zone of inhibition at 5 µg/mL (Aspergillus fumigatus [21]): 22 mm
- zone of inhibition at 5 µg/mL (Bacillus subtilis [22]): 15 mm
- zone of inhibition at 1.25 µg/mL (Aspergillus fumigatus [23]): 9 mm
- zone of inhibition at 5 µg/mL [25]: 19 mm
- zone of inhibition at 5 µg/mL (Candida albicans [26]): 9 mm
- zone of inhibition at 2.5 µg/mL (Escherichia coli [27]): 6 mm
- zone of inhibition at 5 µg/mL (Pseudomonas aeruginosa [29]): 0 mm
- Activity (MC-38): Active
- zone of inhibition at 2.5 µg/mL [30]: 12 mm
- zone of inhibition at 1.25 µg/mL (Penicillium italicum [31]): 3 mm
- zone of inhibition at 1.25 µg/mL (Candida albicans [32]): 2 mm
- zone of inhibition at 1.25 µg/mL (Staphylococcus aureus [33]): 5 mm
- zone of inhibition at 1.25 µg/mL (Bacillus subtilis [34]): 8 mm
- zone of inhibition at 1.25 µg/mL (Escherichia coli [35]): 0 mm
